Experiments:
[1] = target: Serine/threonine-protein kinase MRCK alpha (Homo sapiens) (UniProt Q5VT25); assay: Inhibition of MRCKA at 1 uM
Procedure, shortened: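 Kinase-panel screen using KINOMEscan technology, with 250–400 kinases per panel. Each compound was tested at a single concentration, and inhibition of each kinase was recorded. Selectivity was summarised as S(90), the fraction of kinases inhibited by more than 90%.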

[2] = target: 5'-AMP-activated protein kinase catalytic subunit alpha-2 (Homo sapiens) (UniProt P54646); assay: Inhibition of AMPK-alpha2 at 1 uM
Sequence of 5'-AMP-activated protein kinase catalytic subunit alpha-2 (Homo sapiens) (P54646 whole entry, looked up): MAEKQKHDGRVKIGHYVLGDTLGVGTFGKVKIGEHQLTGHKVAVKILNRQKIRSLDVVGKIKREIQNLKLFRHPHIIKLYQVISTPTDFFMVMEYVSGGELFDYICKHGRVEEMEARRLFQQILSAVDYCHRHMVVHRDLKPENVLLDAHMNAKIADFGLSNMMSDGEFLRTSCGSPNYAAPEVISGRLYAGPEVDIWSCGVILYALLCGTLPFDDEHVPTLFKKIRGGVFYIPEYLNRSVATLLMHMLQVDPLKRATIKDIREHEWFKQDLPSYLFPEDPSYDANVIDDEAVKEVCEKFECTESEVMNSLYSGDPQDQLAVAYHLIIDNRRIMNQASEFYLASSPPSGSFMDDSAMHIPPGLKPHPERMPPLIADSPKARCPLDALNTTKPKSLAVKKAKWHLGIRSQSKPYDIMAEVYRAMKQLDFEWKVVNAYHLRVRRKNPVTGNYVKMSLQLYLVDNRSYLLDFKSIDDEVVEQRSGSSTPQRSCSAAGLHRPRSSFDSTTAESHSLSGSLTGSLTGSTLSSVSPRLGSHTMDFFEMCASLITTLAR
Procedure, shortened: (§1)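 Ambit KINOMEscan screen at a single concentration across a 250–400 kinase panel, recorded as percent inhibition. Selectivity was expressed as S(90), the fraction of kinases inhibited >90%.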

[3] = target: T1, Ephrin type-B receptor 2 (Homo sapiens) (UniProt P29323); assay: Inhibition of EPHB2 at 1 uM
T1 sequence (whole entry): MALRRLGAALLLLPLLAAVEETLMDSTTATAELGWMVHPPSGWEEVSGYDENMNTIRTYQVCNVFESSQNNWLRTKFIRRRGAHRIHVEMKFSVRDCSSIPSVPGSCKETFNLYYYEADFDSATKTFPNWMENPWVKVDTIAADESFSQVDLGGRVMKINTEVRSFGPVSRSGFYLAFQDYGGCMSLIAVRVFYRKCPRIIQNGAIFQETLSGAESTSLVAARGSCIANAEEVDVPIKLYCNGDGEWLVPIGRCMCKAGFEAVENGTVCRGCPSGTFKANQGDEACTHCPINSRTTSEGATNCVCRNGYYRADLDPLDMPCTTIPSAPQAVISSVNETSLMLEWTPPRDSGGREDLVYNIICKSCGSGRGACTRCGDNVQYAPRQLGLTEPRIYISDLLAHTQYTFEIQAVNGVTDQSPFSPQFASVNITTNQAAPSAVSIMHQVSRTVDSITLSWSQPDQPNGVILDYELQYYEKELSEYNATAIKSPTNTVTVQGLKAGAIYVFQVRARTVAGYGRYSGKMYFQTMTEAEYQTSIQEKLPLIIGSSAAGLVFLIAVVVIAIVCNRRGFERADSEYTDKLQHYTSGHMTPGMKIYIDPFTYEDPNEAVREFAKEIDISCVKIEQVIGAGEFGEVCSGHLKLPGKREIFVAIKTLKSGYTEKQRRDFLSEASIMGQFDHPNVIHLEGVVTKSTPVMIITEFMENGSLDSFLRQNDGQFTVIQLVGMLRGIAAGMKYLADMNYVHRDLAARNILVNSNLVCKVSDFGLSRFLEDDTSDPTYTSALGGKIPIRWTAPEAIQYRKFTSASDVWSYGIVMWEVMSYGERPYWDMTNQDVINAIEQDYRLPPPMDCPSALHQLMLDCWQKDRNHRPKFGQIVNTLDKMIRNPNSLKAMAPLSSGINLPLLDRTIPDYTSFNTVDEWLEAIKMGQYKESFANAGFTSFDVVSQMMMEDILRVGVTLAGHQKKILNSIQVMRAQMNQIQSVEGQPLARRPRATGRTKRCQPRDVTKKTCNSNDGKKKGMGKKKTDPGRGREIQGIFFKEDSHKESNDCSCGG
Procedure, shortened: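 Single-concentration screen using Ambit Bioscience KINOMEscan technology across a panel of 250–400 kinases. Per-kinase inhibition from this screen was summarized as S(90), the fraction of kinases inhibited by more than 90%.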

[4] = target: Dual specificity mitogen-activated protein kinase kinase 1 (Homo sapiens) (UniProt Q02750); assay: Inhibition of MEK1 at 1 uM
Sequence of Dual specificity mitogen-activated protein kinase kinase 1 (Homo sapiens) (Q02750 whole entry): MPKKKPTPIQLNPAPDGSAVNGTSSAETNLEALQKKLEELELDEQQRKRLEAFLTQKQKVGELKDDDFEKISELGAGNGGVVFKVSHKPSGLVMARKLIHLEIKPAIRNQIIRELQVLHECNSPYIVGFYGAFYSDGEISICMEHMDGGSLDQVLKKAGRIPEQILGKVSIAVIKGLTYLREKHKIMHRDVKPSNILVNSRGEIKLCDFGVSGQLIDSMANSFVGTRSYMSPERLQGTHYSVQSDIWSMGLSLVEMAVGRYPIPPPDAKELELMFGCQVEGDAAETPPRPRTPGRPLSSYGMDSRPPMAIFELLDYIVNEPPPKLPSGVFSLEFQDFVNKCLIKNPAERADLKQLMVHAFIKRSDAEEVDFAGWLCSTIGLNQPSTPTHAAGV

[5] = target: Tyrosine-protein kinase Fyn (Homo sapiens) (UniProt P06241); assay: Inhibition of FYN at 1 uM
Sequence of Tyrosine-protein kinase Fyn (Homo sapiens) (P06241 2-537 limits assumed): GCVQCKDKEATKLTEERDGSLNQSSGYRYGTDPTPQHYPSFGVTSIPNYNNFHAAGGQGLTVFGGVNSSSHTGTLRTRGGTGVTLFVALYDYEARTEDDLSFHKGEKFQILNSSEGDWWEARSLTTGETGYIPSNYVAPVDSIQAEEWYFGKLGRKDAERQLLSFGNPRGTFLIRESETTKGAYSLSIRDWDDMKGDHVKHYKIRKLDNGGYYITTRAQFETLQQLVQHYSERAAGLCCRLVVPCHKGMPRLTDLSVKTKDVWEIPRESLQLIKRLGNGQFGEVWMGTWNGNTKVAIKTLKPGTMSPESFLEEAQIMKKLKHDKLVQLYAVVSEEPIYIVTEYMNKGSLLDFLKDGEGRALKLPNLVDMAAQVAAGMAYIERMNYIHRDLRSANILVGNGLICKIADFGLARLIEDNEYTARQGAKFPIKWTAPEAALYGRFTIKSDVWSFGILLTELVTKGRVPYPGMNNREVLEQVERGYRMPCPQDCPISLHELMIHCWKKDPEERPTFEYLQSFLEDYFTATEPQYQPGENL
Procedure, shortened: (§2)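 Single-concentration screen on the Ambit KINOMEscan platform, run against a panel of 250–400 kinases. Per-kinase inhibition was also summarized as S(90), the fraction of kinases inhibited by more than 90%.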

[6] = target: Cyclin-dependent kinase 11B (Homo sapiens) (UniProt P21127); assay: Inhibition of CDC2L1 at 1 uM
Sequence of Cyclin-dependent kinase 11B (Homo sapiens) (P21127 whole entry): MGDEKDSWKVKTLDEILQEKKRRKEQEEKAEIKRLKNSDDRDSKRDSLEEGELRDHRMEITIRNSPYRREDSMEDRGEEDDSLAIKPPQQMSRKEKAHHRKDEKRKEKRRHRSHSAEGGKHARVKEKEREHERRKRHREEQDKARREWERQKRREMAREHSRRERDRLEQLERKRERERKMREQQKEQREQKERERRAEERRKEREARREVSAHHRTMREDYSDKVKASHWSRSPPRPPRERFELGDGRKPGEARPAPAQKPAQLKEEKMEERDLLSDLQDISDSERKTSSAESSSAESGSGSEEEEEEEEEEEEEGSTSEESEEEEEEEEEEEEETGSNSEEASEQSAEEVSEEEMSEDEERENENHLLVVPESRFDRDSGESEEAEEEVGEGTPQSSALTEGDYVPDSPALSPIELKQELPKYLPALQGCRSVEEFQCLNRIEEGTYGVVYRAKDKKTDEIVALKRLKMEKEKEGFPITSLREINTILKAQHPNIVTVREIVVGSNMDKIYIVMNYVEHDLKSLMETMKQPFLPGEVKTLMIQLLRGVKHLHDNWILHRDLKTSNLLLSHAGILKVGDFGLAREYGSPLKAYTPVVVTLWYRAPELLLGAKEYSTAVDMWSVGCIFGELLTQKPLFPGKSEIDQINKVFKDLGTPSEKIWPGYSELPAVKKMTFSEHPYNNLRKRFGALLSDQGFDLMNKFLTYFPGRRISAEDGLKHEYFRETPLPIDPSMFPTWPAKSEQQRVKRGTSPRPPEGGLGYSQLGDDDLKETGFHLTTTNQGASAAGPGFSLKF

[7] = target: Myosin light chain kinase, smooth muscle (Homo sapiens) (UniProt Q15746); assay: Inhibition of MLCK at 1 uM
Sequence of Myosin light chain kinase, smooth muscle (Homo sapiens) (Q15746 whole entry): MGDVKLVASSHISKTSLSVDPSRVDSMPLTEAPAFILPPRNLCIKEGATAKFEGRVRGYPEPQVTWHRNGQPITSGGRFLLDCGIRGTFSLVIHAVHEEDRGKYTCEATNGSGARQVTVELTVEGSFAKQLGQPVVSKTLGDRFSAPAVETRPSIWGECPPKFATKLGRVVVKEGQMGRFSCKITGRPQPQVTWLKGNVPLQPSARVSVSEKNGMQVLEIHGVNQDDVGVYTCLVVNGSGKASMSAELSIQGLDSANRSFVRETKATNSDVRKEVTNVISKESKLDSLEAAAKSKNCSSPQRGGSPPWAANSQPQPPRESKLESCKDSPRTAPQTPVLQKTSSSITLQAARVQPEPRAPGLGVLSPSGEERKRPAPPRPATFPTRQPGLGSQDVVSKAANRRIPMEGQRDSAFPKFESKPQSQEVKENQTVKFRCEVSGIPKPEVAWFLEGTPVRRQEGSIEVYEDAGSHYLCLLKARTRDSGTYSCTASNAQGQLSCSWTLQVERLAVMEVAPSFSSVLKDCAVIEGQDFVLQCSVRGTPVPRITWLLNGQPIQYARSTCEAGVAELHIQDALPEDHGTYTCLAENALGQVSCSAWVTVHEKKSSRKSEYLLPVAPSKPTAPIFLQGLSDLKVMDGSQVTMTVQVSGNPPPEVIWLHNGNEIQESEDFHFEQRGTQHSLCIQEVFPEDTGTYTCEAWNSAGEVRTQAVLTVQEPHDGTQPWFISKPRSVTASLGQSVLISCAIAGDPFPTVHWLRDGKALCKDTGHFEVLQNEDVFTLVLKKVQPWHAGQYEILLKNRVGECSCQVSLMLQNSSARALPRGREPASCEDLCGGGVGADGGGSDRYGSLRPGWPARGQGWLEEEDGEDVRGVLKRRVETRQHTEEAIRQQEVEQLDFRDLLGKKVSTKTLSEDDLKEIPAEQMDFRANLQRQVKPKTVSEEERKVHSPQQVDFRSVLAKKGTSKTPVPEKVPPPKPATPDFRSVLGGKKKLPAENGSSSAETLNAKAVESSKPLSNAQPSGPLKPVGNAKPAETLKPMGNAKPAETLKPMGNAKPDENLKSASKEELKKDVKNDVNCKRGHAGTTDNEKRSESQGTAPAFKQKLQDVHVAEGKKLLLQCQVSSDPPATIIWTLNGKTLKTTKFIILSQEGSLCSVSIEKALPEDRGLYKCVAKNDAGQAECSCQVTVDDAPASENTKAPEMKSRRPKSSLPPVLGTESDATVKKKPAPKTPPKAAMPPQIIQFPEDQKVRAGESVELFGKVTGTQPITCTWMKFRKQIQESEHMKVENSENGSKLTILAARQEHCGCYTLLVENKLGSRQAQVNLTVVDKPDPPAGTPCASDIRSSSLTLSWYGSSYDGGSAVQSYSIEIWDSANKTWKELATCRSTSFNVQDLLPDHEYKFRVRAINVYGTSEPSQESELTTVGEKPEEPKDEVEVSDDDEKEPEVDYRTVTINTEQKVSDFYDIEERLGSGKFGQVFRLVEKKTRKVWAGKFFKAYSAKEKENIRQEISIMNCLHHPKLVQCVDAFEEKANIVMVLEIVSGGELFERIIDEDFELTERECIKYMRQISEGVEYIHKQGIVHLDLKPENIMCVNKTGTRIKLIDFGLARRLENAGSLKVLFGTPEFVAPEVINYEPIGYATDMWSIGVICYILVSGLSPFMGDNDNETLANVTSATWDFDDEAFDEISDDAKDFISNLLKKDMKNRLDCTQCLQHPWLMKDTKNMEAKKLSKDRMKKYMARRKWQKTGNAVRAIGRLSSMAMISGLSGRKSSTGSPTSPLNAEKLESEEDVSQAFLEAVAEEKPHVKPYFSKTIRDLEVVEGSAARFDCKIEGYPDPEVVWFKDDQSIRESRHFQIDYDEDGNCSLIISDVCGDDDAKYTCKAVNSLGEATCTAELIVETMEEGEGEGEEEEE

[8] = target: Cyclin-dependent kinase 14 (Homo sapiens) (UniProt O94921); assay: Inhibition of PFTK1 at 1 uM
Sequence of Cyclin-dependent kinase 14 (Homo sapiens) (O94921 whole entry): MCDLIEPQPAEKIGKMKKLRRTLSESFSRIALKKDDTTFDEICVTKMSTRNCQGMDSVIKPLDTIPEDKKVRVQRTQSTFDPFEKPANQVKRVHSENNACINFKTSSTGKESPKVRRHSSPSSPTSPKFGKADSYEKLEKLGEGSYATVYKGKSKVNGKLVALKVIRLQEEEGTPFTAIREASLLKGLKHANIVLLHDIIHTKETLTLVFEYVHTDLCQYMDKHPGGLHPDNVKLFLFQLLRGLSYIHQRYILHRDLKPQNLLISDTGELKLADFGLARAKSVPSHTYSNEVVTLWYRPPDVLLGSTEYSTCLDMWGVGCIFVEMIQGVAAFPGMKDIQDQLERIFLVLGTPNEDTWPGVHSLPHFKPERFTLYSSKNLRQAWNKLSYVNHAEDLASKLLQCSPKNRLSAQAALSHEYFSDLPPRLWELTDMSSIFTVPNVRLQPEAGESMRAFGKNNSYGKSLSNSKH

[9] = target: Serine/threonine-protein kinase/endoribonuclease IRE1 (Homo sapiens) (UniProt O75460); assay: Inhibition of ERN1 at 1 uM
[10] = target: T2, Tyrosine-protein kinase JAK3 (Homo sapiens) (UniProt P52333); assay: Inhibition of JAK3 JH1 catalytic domain at 1 uM; procedure, shortened: as §2
T2 sequence (whole entry): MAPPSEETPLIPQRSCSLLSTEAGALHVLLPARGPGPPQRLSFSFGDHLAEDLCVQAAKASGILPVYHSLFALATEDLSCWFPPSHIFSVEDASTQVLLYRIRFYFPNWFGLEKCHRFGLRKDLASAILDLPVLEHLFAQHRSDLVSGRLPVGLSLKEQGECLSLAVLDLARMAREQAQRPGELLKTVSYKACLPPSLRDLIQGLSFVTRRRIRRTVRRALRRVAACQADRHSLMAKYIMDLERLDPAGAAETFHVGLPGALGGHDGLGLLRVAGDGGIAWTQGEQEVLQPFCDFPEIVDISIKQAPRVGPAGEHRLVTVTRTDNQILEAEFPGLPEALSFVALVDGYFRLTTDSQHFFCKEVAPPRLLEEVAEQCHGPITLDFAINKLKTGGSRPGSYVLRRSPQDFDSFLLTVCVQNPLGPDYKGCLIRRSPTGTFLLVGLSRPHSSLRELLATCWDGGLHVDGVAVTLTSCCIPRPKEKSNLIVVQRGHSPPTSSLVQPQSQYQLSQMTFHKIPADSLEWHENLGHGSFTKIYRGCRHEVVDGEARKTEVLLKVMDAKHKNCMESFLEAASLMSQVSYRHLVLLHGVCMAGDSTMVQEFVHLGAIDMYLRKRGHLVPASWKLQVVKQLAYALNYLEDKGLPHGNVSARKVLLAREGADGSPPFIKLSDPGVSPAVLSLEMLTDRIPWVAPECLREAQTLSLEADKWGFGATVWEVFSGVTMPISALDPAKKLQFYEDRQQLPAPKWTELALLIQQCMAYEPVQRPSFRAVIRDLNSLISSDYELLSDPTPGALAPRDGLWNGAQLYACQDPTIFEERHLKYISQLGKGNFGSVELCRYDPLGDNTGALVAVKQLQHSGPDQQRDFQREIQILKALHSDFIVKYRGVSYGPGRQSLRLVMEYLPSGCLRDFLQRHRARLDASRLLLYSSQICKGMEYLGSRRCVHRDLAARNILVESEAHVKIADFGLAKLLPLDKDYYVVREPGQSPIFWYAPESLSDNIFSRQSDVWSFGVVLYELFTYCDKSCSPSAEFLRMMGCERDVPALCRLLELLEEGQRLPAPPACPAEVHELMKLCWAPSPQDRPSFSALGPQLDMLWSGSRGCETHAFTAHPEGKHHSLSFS

[11] = target: Tyrosine-protein kinase BTK (Homo sapiens) (UniProt Q06187); assay: Inhibition of BTK at 1 uM; procedure, shortened: as §1

Structure (SMILES)	inhibition [1]	inhibition [2]	inhibition [3]	inhibition [4]	inhibition [5]	inhibition [6]	inhibition [7]	inhibition [8]	inhibition [9]	inhibition [10]	inhibition [11]
CN1CCN(c2ccc(-c3cnc4c(c3)N(Cc3cc(F)ccc3F)CCN4)cn2)CC1	< 50%	< 50%	< 50%	< 50%	< 50%	< 50%	< 50%	< 50%	< 50%	86.4%	< 50%
CN1CCN(c2ccc(-c3cnc4c(c3)N(Cc3cc(Cl)ccc3Cl)CCN4)cn2)CC1	< 50%	< 50%	< 50%	< 50%	< 50%	< 50%	< 50%	< 50%	< 50%	73%	< 50%
CN1CCN(c2ccc(-c3cnc4c(c3)N(Cc3c(F)ccc(F)c3Cl)CCN4)cn2)CC1	< 50%	< 50%	< 50%	< 50%	< 50%	< 50%	< 50%	< 50%	< 50%	83%	< 50%
FC(F)(F)c1ccc(Cl)cc1CN1CCNc2ncc(-c3ccnc(N4CCNCC4)c3)cc21	< 50%	< 50%	< 50%	< 50%	< 50%	< 50%	< 50%	< 50%	< 50%	88%	< 50%

Next, values leading:

inhibition [1]	inhibition [2]	inhibition [3]	inhibition [4]	inhibition [5]	inhibition [6]	inhibition [7]	inhibition [8]	inhibition [9]	inhibition [10]	inhibition [11]	Structure (SMILES)
< 50%	< 50%	< 50%	< 50%	< 50%	< 50%	< 50%	< 50%	< 50%	88%	< 50%	CC(=O)N1CCN(c2cc(-c3cnc4c(c3)N(Cc3cc(Cl)ccc3C(F)(F)F)CCN4)ccn2)CC1
< 50%	< 50%	< 50%	–	< 50%	–	–	–	–	< 50%	< 50%	O=C(O)c1ccc(-c2cnc3c(c2)N(Cc2cc(Cl)ccc2C(F)(F)F)CCN3)cc1
< 50%	< 50%	< 50%	–	< 50%	–	–	–	–	79.3%	< 50%	O=C(c1ccc(-c2cnc3c(c2)N(Cc2cc(Cl)ccc2C(F)(F)F)CCN3)cc1)N1CCCCC1
< 50%	< 50%	< 50%	< 50%	< 50%	< 50%	< 50%	< 50%	< 50%	75%	< 50%	CN1CCN(c2ccc(-c3cnc4c(c3)N(Cc3cc(Cl)ccc3C(F)(F)F)CCN4)cn2)CC1
< 50%	< 50%	< 50%	–	< 50%	–	–	–	–	93.2%	< 50%	COC1CCN(C(=O)c2ccc(-c3cnc4c(c3)N(Cc3cc(Cl)ccc3C(F)(F)F)CCN4)cc2)CC1
< 50%	< 50%	< 50%	–	< 50%	–	–	–	–	98.7%	< 50%	O=C(c1ccc(-c2cnc3c(c2)N(Cc2cc(Cl)ccc2C(F)(F)F)CCN3)cc1)N1CCC(N2CCCC2)CC1

From ChEMBL document CHEMBL1165965, “Synthesis and structure-activity relationships of 1,2,3,4-tetrahydropyrido[2,3-b]pyrazines as potent and selective inhibitors of the anaplastic lymphoma kinase” (Bioorg Med Chem, 2010)
